Experiments:
[1] = target: T1, Broad substrate specificity ATP-binding cassette transporter ABCG2 (Homo sapiens, UniProt Q9UNQ0); test: Inhibition of ABCG2 (unknown origin) expressed in HEK293 cells assessed as reduction in mitoxantrone efflux measured after 30 mins by fluorescence assay; type: cell-based
T1 sequence (Q9UNQ0 whole entry): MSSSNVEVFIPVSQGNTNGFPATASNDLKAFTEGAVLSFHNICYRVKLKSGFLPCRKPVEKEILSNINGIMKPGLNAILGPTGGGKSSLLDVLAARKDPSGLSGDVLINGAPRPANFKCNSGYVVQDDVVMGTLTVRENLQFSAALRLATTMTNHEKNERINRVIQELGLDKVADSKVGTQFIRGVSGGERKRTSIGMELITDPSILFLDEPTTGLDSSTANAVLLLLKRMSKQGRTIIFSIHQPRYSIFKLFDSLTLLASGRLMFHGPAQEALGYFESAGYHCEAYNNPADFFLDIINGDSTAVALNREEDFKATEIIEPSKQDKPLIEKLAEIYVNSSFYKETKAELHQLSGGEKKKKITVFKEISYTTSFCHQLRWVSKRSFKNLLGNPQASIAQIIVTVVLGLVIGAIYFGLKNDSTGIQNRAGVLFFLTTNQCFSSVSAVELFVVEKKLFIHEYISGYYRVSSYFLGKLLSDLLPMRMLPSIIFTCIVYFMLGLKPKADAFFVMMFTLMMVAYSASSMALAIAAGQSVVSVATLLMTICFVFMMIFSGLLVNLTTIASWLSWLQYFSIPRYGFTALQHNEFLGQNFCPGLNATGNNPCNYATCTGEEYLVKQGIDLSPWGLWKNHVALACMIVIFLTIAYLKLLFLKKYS

ABCB1 = ABCB1 (Homo sapiens, UniProt P08183); test: Inhibition of ABCB1 in human KBV1 cells at 10 uM measured after 10 mins by calcein-AM dye based fluorescence assay relative to 10 uM tariquidar; type: cell-based; settings: probe calcein-AM
Chain of ABCB1 (P08183 whole entry): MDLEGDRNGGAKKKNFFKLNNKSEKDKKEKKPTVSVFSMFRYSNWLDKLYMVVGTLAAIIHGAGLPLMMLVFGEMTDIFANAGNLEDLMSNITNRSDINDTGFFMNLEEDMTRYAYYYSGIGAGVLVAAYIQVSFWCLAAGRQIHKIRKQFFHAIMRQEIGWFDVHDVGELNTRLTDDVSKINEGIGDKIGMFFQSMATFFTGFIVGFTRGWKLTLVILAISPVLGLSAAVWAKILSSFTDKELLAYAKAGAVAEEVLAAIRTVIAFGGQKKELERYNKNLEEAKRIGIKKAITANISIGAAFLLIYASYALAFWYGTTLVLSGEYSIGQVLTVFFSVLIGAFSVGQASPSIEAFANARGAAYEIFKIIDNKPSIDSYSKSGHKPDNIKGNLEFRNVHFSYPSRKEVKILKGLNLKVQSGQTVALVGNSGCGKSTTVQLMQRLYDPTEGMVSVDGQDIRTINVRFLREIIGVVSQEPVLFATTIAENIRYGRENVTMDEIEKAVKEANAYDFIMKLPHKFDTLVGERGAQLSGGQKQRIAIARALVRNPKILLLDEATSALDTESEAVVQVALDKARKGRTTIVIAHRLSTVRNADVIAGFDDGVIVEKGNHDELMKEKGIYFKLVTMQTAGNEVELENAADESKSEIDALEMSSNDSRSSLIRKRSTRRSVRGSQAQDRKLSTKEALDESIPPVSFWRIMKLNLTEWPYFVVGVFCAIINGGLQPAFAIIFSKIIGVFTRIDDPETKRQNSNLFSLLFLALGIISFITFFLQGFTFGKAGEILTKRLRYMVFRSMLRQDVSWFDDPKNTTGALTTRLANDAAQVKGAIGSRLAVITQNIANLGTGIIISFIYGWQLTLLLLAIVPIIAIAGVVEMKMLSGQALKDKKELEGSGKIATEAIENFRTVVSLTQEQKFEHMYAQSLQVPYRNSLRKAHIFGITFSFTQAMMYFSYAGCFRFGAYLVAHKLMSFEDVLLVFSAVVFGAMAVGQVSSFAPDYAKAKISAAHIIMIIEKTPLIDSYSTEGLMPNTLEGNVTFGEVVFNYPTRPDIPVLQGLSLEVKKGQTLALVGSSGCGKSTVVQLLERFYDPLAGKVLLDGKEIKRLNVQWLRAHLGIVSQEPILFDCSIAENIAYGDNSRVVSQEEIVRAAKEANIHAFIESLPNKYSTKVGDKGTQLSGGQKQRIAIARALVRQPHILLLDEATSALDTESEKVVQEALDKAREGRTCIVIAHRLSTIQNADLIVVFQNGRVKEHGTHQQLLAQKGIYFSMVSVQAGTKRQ

ABCG2 = target: T2, ABCG2 (Homo sapiens, UniProt Q9UNQ0); test: Inhibition of ABCG2 in human MCF7/Topo cells at 100 uM after 2 hrs by Hoechst 33342 staining based fluorescence assay relative to 10 uM FTC; type: cell-based; settings: probe Hoechst 33342, read-out: Imax
T2 sequence (Q9UNQ0 whole entry): T1 sequence (Q9UNQ0 whole entry)
Procedure, shortened: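 Hoechst 33342 microplate assay in ABCG2-overexpressing MCF-7/Topo cells; maximal inhibitory effect taken as inhibition at the highest concentration (100 μM) of compound, expressed relative to the inhibition from 10 μM FTC set as 100%.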

[2] = target: T1, Broad substrate specificity ATP-binding cassette transporter ABCG2; test: Inhibition of ABCG2 in human MCF7/Topo cells after 2 hrs by Hoechst 33342 staining based fluorescence assay; type: cell-based
Procedure, shortened: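 ABCG2-overexpressing MCF-7/Topo cells, Hoechst 33342 accumulation in microplate format; inhibition expressed relative to 10 μM FTC (100%). Relative IC50 taken as the midpoint between lower and upper plateaus of each compound's own concentration–response curve, from four-parameter fit; mean ± SEM of three independent experiments in triplicate.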

[3] = Stability of the compound in DMEM measured over 24 hrs by HPLC analysis; type: physicochemical
Procedure, shortened: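 Compounds incubated in assay medium (DMEM with 10% fetal calf serum) at 37 °C; aliquots analysed by HPLC over 24 h for cleavage or degradation products.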

ABCC1 = ABCC1 (Homo sapiens, UniProt P33527); test: Inhibition of human ABCC1 expressed in MDCK2 cells at 10 uM after 60 mins by calcein-AM dye based fluorescence assay relative to 30 uM reversan; type: cell-based; settings: MDCK2 cells that express human ABCC1, probe calcein-AM
Chain of ABCC1 (P33527 whole entry): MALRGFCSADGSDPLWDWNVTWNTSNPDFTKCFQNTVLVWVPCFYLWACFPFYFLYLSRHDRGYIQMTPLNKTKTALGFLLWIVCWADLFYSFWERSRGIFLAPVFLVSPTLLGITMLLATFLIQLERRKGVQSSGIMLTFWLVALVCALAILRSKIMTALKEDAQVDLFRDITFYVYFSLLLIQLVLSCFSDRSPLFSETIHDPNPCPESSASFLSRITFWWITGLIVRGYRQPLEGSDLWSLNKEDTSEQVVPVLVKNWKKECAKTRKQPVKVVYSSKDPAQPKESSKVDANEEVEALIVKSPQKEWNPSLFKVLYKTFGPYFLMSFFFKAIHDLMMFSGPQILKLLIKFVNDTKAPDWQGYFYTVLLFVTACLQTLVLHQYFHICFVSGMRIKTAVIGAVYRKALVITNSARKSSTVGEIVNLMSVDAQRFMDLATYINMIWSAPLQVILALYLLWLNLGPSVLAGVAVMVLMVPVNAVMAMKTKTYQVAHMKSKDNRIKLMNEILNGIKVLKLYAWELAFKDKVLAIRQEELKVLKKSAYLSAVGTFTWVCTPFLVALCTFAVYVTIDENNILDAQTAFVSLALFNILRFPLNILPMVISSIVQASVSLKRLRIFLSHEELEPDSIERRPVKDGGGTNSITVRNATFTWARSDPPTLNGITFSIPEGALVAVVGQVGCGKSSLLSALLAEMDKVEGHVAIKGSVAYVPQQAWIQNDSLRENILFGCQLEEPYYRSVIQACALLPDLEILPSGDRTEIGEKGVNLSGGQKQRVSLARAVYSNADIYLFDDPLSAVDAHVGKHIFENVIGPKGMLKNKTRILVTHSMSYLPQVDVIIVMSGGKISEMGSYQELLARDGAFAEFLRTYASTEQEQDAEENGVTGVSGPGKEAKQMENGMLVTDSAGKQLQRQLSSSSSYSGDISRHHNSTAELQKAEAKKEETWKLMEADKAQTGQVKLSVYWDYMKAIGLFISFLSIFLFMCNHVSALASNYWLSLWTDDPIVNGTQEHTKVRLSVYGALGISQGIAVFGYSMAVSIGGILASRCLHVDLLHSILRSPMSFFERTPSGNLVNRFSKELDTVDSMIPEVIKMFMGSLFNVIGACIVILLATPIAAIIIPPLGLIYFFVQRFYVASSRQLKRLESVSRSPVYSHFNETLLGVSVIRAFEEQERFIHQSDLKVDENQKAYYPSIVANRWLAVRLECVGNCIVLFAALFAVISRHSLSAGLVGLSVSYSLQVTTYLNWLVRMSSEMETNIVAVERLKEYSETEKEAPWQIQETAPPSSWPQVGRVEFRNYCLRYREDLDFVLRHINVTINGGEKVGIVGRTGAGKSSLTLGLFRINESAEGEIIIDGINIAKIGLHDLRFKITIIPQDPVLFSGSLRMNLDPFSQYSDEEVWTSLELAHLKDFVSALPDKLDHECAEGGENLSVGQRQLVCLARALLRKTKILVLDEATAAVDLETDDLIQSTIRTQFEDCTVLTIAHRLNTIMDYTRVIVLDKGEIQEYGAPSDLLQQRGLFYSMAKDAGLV

[4] = Cytotoxicity against human MCF7/Topo cells at 0.1 to 10 uM measured up to 120 hrs by crystal violet staining based assay; type: cell-based
Procedure, shortened: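 Kinetic chemosensitivity assay on proliferating ABCG2-overexpressing MCF-7/Topo cells under long-term exposure at 100 nM, 1, 3 and 10 μM; 100 nM vinblastine as positive control, DMSO vehicle as negative control; growth curves followed over time.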

[5] = target: T1, Broad substrate specificity ATP-binding cassette transporter ABCG2; test: Inhibition of ABCG2 (unknown origin) expressed in MDCK2 cells incubated for 30 mins measured at 60 secs interval for 120 mins by Hoechst 33342 staining based fluorescence assay; type: cell-based

SMILES	IC50 [1] [µM]	inhibition at 10 min, 10 µM (ABCB1) [%]	Emax at 2 h, 100 µM (ABCG2) [%]	IC50 [2] [µM]	Stability [3]	inhibition at 1 h, 10 µM (ABCC1) [%]	Activity [4]	IC50 [5] [µM]
COc1cc(OC)c(C(=O)/C=C/c2ccc3nccnc3c2)cc1OC	1.4	–	–	–	–	–	–	–
COCCOCCOCCOc1cc2c(cc1OC)CCN(CCOc1ccc(/C=C/C(=O)c3cccc(NC(=O)c4ccc5ccccc5n4)c3)cc1)C2	–	< 25	81	2.83	Stable	< 25	–	–
COc1cc2c(cc1OC)CN(CC(=O)c1cccc(NC(=O)c3ccc4ccccc4n3)c1)CC2	–	< 25	77	6.73	Stable	< 25	–	–
COc1cc2c(cc1OC)CN(CCOc1ccc(/C=C/C(=O)c3cccc(NC(=O)c4ccc5ccccc5n4)c3)cc1)CC2	–	< 25	79	4.08	Stable	< 25	–	–
COc1cc2c(cc1OC)CN(CCOc1ccc(/C=C/C(=O)c3ccc(C)c(NC(=O)c4ccc5ccccc5n4)c3)cc1)CC2	–	< 25	86	0.88	Stable	< 25	Dose-dependent effect	–
COc1ccc(/C=C/C(=O)c2ccccc2NC(=O)c2cccs2)cc1OC	–	–	–	–	–	–	–	0.501
COCCOCCOCCOc1cc2c(cc1OC)CCN(CCOc1ccc(/C=C/C(=O)c3ccc(C)c(NC(=O)c4ccc5ccccc5n4)c3)cc1)C2	–	< 25	111	2.72	Stable	< 25	–	–
COc1cc2c(cc1OC)CN(CC(=O)c1ccc(C)c(NC(=O)c3ccc4ccccc4n3)c1)CC2	–	< 25	77	8.76	Stable	< 25	–	–
COCCOc1cc2c(cc1OC)CCN(CCOc1ccc(/C=C/C(=O)c3ccc(C)c(NC(=O)c4ccc5ccccc5n4)c3)cc1)C2	–	< 25	97	1.55	Stable	< 25	–	–
COCCOc1cc2c(cc1OC)CCN(CC(=O)c1ccc(C)c(NC(=O)c3ccc4ccccc4n3)c1)C2	–	< 25	79	23.2	Stable	< 25	–	–
COCCOc1cc2c(cc1OC)CCN(CCOc1ccc(/C=C/C(=O)c3cccc(NC(=O)c4ccc5ccccc5n4)c3)cc1)C2	–	< 25	72	2.13	Stable	< 25	–	–
COCCOCCOCCOc1cc2c(cc1OC)CCN(CC(=O)c1ccc(C)c(NC(=O)c3ccc4ccccc4n3)c1)C2	–	< 25	86	6.65	Stable	< 25	Non-Toxic	–
COCCOCCOCCOc1cc2c(cc1OC)CCN(CC(=O)c1cccc(NC(=O)c3ccc4ccccc4n3)c1)C2	–	< 25	47	1.13	Stable	< 25	–	–
COCCOc1cc2c(cc1OC)CCN(CC(=O)c1cccc(NC(=O)c3ccc4ccccc4n3)c1)C2	–	< 25	55	14.4	Stable	< 25	–	–

— ChEMBL document CHEMBL4196164, “Tariquidar-Related Chalcones and Ketones as ABCG2 Modulators” (ACS Med Chem Lett, 2018)
